According to ChEMBL document CHEMBL3596178, “Synthesis and biological evaluation of curcumin derivatives containing NSAIDs for their anti-inflammatory activity” (Bioorg Med Chem Lett, 2015):
Activity calls are given as the source filed them. The calls are words filed in the database; no cut-off is given here.

What was measured:
RAW264.7 = assay: Inhibition of TPA-induced cell proliferation of mouse RAW264.7 cells; assay type: functional, cell-based
Procedure, shortened: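 RAW 264.7 macrophages; proliferation measured by MTT assay. IC50 reported as mean±SD of three independent experiments.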

Mus musculus [1] = assay: Anti-inflammatory activity in BALB/c mouse assessed as reduction in TPA-induced ear edema by measuring weight of ear punches at 0.75 uM applied topically 6 mins before to TPA treatment; assay type: functional
Procedure, shortened: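 Female BALB/c mice; TPA applied topically to ears, test agents applied topically 6 min before TPA. Edema read as weight of 6 mm diameter ear punch biopsies. Screening concentration 0.75 µM.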

Mus musculus [2] = assay: Anti-inflammatory activity in BALB/c mouse model of TPA-induced ear edema assessed as reduction in inflammatory cells infiltration at 0.75 uM applied topically 6 mins before to TPA treatment by H and E staining method; assay type: functional, organism-based
Procedure, shortened: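 Female BALB/c mouse ears pretreated topically with agents or acetone (control), then TPA applied topically. Ear sections stained with H&E and assessed histologically for epidermal hyperkeratosis, stratum corneum thickening and inflammatory cell infiltration.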

Mus musculus [3] = assay: Anti-inflammatory activity in BALB/c mouse model of TPA-induced ear edema assessed as reduction in IL-1beta levels at 0.75 uM applied topically 6 mins before to TPA treatment by immunohistochemistry; assay type: functional, organism-based
Mus musculus [4] = assay: Anti-inflammatory activity in BALB/c mouse model of TPA-induced ear edema assessed as reduction in IL-6 levels at 0.75 uM applied topically 6 mins before to TPA treatment by immunohistochemistry; assay type: functional, organism-based
Mus musculus [5] = assay: Anti-inflammatory activity in BALB/c mouse model of TPA-induced ear edema assessed as reduction in p65 nuclear translocation at 0.75 uM applied topically 6 mins before to TPA treatment by immunohistochemistry; assay type: functional, organism-based
Procedure, shortened: (§1)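 TPA-induced ear edema in BALB/c mice, agents applied topically before TPA. Ear tissue examined immunohistochemically with a nonphosphorylated p65 antibody and an anti-phospho-Ser536 p65 antibody.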

Mus musculus [6] = assay: Anti-inflammatory activity in BALB/c mouse model of TPA-induced ear edema assessed as reduction in IKK activity level at 0.75 uM applied topically 6 mins before to TPA treatment by immunohistochemistry; assay type: functional, organism-based
Mus musculus [7] = assay: Anti-inflammatory activity in BALB/c mouse model of TPA-induced ear edema assessed as reduction in Ikappa-Balpha phosphorylation level at 0.75 uM applied topically 6 mins before to TPA treatment by immunohistochemistry; assay type: functional, organism-based
Procedure, shortened: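 TPA-induced ear edema in BALB/c mice, agents applied topically before TPA. Ear tissue examined immunohistochemically with an anti-phospho-Ser36 IκBα antibody and a nonphosphorylated IκB antibody.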

Mus musculus [8] = assay: Anti-inflammatory activity in BALB/c mouse model of TPA-induced ear edema assessed as reduction in TNFalpha levels at 0.75 uM applied topically 6 mins before to TPA treatment by immunohistochemistry; assay type: functional, organism-based
Mus musculus [9] = assay: Anti-inflammatory activity in BALB/c mouse model of TPA-induced ear edema assessed as reduction in phosphorylated p65 level at 0.75 uM applied topically 6 mins before to TPA treatment by immunohistochemistry; assay type: functional, organism-based; procedure, shortened: as §1

Compound	IC50 (RAW264.7)	inhibition (INH) (Mus musculus [1])	further results
COc1cc(/C=C/C(=O)CC(=O)/C=C/c2ccc(OC(=O)CCc3nc(-c4ccccc4)c(-c4ccccc4)o3)c(OC)c2)ccc1OC(=O)CCc1nc(-c2ccccc2)c(-c2ccccc2)o1	> 30 µM	10%	–
CCc1cccc2c3c([nH]c12)C(CC)(CC(=O)Oc1ccc(/C=C/C(=O)CC(=O)/C=C/c2ccc(O)c(OC)c2)cc1OC)OCC3 (stereo unspecified)	25.3 µM	10%	–
COc1cc(/C=C/C(=O)CC(=O)/C=C/c2ccc(OC(=O)c3ccccc3O)c(OC)c2)ccc1OC(=O)c1ccccc1O	6.11 µM	38.5%	–
COc1cc(/C=C/C(=O)CC(=O)/C=C/c2ccc(OC(=O)CCc3nc(-c4ccccc4)c(-c4ccccc4)o3)c(OC)c2)ccc1O	19.3 µM	75%	–
COc1cc(/C=C/C(=O)CC(=O)/C=C/c2ccc(OC(=O)C(C)c3cccc(C(=O)c4ccccc4)c3)c(OC)c2)ccc1OC(=O)C(C)c1cccc(C(=O)c2ccccc2)c1 (stereo unspecified)	> 30 µM	10%	–
O=C(Oc1ccccc1C(=O)O)c1ccccc1O	–	–	inhibition (Mus musculus [2]): Active
COc1cc(/C=C/C(=O)CC(=O)/C=C/c2ccc(OC(=O)c3ccccc3OC(C)=O)c(OC)c2)ccc1OC(=O)c1ccccc1OC(C)=O	> 30 µM	87.8%	–
COc1cc(/C=C/C(=O)CC(=O)/C=C/c2ccc(OC(=O)Cc3ccccc3Nc3c(Cl)cccc3Cl)c(OC)c2)ccc1O	> 30 µM	10%	–
COc1cc(/C=C/C(=O)CC(=O)/C=C/c2ccc(OC(=O)C(C)c3ccc(CC(C)C)cc3)c(OC)c2)ccc1O (stereo unspecified)	> 30 µM	91.8%	–
COc1cc(/C=C/C(=O)CC(=O)/C=C/c2ccc(OC(=O)c3ccccc3OC(=O)c3ccccc3O)c(OC)c2)ccc1O	> 30 µM	10%	–
COc1ccc2cc(C(C)C(=O)Oc3ccc(/C=C/C(=O)CC(=O)/C=C/c4ccc(O)c(OC)c4)cc3OC)ccc2c1 (single isomer, unassigned)	18.7 µM	87.8%	–
COc1cc(/C=C/C(=O)CC(=O)/C=C/c2ccc(OC(=O)c3ccccc3O)c(OC)c2)ccc1O	> 30 µM	91.8%	inhibition (Mus musculus [3]): Active; inhibition (Mus musculus [4]): Active; inhibition (Mus musculus [5]): Active; inhibition (Mus musculus [6]): Active; inhibition (Mus musculus [7]): Active; inhibition (Mus musculus [2]): Active
COc1cc(/C=C/C(=O)CC(=O)/C=C/c2ccc(OC(=O)c3ccccc3OC(=O)c3ccccc3O)c(OC)c2)ccc1OC(=O)c1ccccc1OC(=O)c1ccccc1O	> 30 µM	93.3%	inhibition (Mus musculus [8]): Active; inhibition (Mus musculus [9]): Active; inhibition (Mus musculus [6]): Active; inhibition (Mus musculus [7]): Active; inhibition (Mus musculus [2]): Active
CCc1cccc2c3c([nH]c12)C(CC)(CC(=O)Oc1ccc(/C=C/C(=O)CC(=O)/C=C/c2ccc(OC(=O)CC4(CC)OCCc5c4[nH]c4c(CC)cccc54)c(OC)c2)cc1OC)OCC3 (stereo unspecified)	> 30 µM	–	–
COc1cc(/C=C/C(=O)CC(=O)/C=C/c2ccc(OC(=O)c3ccccc3Nc3cccc(C(F)(F)F)c3)c(OC)c2)ccc1O	5.54 µM	90%	–
COc1cc(/C=C/C(=O)CC(=O)/C=C/c2ccc(OC(=O)Cc3ccccc3Nc3c(Cl)cccc3Cl)c(OC)c2)ccc1OC(=O)Cc1ccccc1Nc1c(Cl)cccc1Cl	> 30 µM	10%	–
COc1cc(/C=C/C(=O)CC(=O)/C=C/c2ccc(OC(=O)c3ccccc3Nc3cccc(C)c3C)c(OC)c2)ccc1O	28 µM	78%	–
COc1cc(/C=C/C(=O)CC(=O)/C=C/c2ccc(OC(=O)c3ccccc3Nc3cccc(C)c3C)c(OC)c2)ccc1OC(=O)c1ccccc1Nc1cccc(C)c1C	> 30 µM	10%	–
COc1cc(/C=C/C(=O)CC(=O)/C=C/c2ccc(OC(=O)c3ccccc3Nc3cccc(Cl)c3C)c(OC)c2)ccc1O	9.2 µM	85%	–
COc1cc(/C=C/C(=O)CC(=O)/C=C/c2ccc(OC(=O)C(C)c3ccc(CC(C)C)cc3)c(OC)c2)ccc1OC(=O)C(C)c1ccc(CC(C)C)cc1 (stereo unspecified)	7.36 µM	–	–
O=C(O)c1ccccc1O	–	–	inhibition (Mus musculus [2]): Active
COc1cc(/C=C/C(=O)CC(=O)/C=C/c2ccc(O)c(OC)c2)ccc1O [CURCUMIN]	22.9 µM	–	–
COc1cc(/C=C/C(=O)CC(=O)/C=C/c2ccc(OC(=O)C(C)c3cccc(C(=O)c4ccccc4)c3)c(OC)c2)ccc1O (stereo unspecified)	8.98 µM	68.8%	–
COc1cc(/C=C/C(=O)CC(=O)/C=C/c2ccc(OC(=O)c3cc(-c4ccc(F)cc4F)ccc3O)c(OC)c2)ccc1O	12.9 µM	10%	–
COc1ccc2cc([C@@H](C)C(=O)Oc3ccc(/C=C/C(=O)CC(=O)/C=C/c4ccc(OC(=O)[C@H](C)c5ccc6cc(OC)ccc6c5)c(OC)c4)cc3OC)ccc2c1	> 30 µM	10%	–
COc1cc(/C=C/C(=O)CC(=O)/C=C/c2ccc(OC(=O)c3ccccc3Nc3cccc(Cl)c3C)c(OC)c2)ccc1OC(=O)c1ccccc1Nc1cccc(Cl)c1C	28 µM	10%	–
COc1cc(/C=C/C(=O)CC(=O)/C=C/c2ccc(OC(=O)c3ccccc3Nc3cccc(C(F)(F)F)c3)c(OC)c2)ccc1OC(=O)c1ccccc1Nc1cccc(C(F)(F)F)c1	12.9 µM	10%	–
COc1cc(/C=C/C(=O)CC(=O)/C=C/c2ccc(OC(=O)c3ccccc3OC(C)=O)c(OC)c2)ccc1O	> 30 µM	10%	–
COc1cc(/C=C/C(=O)CC(=O)/C=C/c2ccc(OC(=O)c3cc(-c4ccc(F)cc4F)ccc3O)c(OC)c2)ccc1OC(=O)c1cc(-c2ccc(F)cc2F)ccc1O	> 30 µM	85%	–
COc1ccc2c(c1)c(CC(=O)Oc1ccc(/C=C/C(=O)CC(=O)/C=C/c3ccc(OC(=O)Cc4c(C)n(C(=O)c5ccc(Cl)cc5)c5ccc(OC)cc45)c(OC)c3)cc1OC)c(C)n2C(=O)c1ccc(Cl)cc1	> 30 µM	10%	–
